# Laboratory results taken from PubChem BioAssay.
# Activity calls are given as the source filed them.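 The calls were made as follows, unless noted: active = viability at or under a set limit in both replicates, limit being median viability minus 3 SD (cut at about 48% in these data, passing the limit was not always enough); inconclusive = at or under the limit in just one replicate; inactive = at or above the limit in both replicates.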
# What was measured:
# [1] = reducers of endogenous Her2 protein level, primary screen, SKBR3 breast tumor cells, AlphaScreen, ATP viability (AID 461;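 active = Her2 level under about 52% in both replicate screens, with viability over 70% of control, limit read from the data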;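 as to Her2 level: lower value means less Her2 protein in the cells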;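 as to viability: percent of carrier control wells set as 100% viability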); settings: 18-24 h, measured here: SKBR3 viability, ATP luminescence, at 10 µM
# [2] = molecular target: Receptor tyrosine-protein kinase erbB-2 (Homo sapiens) (UniProt P04626); assay: as above; settings: 18-24 h, at 10 µM, stronger effect = lower value
# [3] = SK-BR-3 cell growth inhibitors, pilot screen, 24 h, human (AID 572;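 active = viability at or below 10% of carrier control in both of two separate runs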;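 also: compound exposure lasted between 18 and 24 h rather than exactly 24 h; 100% = carrier-treated control wells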); settings: SK-BR-3 viability, CellTiter-Glo luminescence, at 10 µM, stronger effect = lower value
# [4] = HUVEC growth inhibition – cell-based, human, primary screen (AID 575;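 active = viability at or below 30% in both replicate assays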;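 also: 100% = median of untreated cell wells with 0.1% DMSO on each plate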); settings: HUVEC proliferation, CellTiter-Glo luminescence, 72 h; at 10 µM; stronger effect = lower value
# Summary of the method: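 system = HUVEC primary cells | amount = 1250 cells/well | buffer or medium = supplemented EBM, 2% fetal bovine serum | dosing = single-point 10 µM, DMSO 0.1% final | times = 72 h compound incubation | detection = CTG luminescence | read-out = % viability relative to median vehicle-well signal on each plate | control set = vehicle and MePR control wells | format = collagen-coated 384-well format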
# [5] = growth inhibitors of H69AR lung tumor, primary screen, human, duplicate replicates (AID 580); settings: H69AR lung tumor cells viability, ATP luminescence, 72 h; at 10 µM; stronger effect = lower value;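 also: 100% = mean luminescence of untreated wells and 0% = no signal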
# [6] = reversal of MRP1-mediated doxorubicin resistance, pilot screen, H69AR cells, doxorubicin co-treatment (AID 601;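 active = viability loss from added drug above about 55%, and viability with drug at most 40%, in both replicates, limit read from the data, passing the limit was not always enough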); settings: CellTiter-Glo, 72 h, at 10 µM; for differential viability (reversal): stronger effect = higher value
# [7] = 384-well plate pilot, post-Golgi transport modulator project, inhibition of yeast transport mutant growth (AID 636; in the data active = inhibition above about 31%); settings: absorbance 615 nm, about 18 h, stronger effect = higher value
# [8] = growth suppression of yeast trafficking mutant, preliminary HTS, modulators of trafficking downstream of Golgi apparatus project, 1536-format plate, OD 615 nm (AID 637; in the data active = inhibition above about 30%); settings: yeast transport mutant growth, absorbance 615 nm, 18 h; stronger effect = higher value
# [9] = H69AR cells + 2 uM doxorubicin, measured here: viability with 2 uM doxorubicin, stronger effect = lower value
# [10] = H69AR cells, compound alone cytotoxicity
# Chain of Receptor tyrosine-protein kinase erbB-2 (Homo sapiens) (P04626 whole entry, looked up): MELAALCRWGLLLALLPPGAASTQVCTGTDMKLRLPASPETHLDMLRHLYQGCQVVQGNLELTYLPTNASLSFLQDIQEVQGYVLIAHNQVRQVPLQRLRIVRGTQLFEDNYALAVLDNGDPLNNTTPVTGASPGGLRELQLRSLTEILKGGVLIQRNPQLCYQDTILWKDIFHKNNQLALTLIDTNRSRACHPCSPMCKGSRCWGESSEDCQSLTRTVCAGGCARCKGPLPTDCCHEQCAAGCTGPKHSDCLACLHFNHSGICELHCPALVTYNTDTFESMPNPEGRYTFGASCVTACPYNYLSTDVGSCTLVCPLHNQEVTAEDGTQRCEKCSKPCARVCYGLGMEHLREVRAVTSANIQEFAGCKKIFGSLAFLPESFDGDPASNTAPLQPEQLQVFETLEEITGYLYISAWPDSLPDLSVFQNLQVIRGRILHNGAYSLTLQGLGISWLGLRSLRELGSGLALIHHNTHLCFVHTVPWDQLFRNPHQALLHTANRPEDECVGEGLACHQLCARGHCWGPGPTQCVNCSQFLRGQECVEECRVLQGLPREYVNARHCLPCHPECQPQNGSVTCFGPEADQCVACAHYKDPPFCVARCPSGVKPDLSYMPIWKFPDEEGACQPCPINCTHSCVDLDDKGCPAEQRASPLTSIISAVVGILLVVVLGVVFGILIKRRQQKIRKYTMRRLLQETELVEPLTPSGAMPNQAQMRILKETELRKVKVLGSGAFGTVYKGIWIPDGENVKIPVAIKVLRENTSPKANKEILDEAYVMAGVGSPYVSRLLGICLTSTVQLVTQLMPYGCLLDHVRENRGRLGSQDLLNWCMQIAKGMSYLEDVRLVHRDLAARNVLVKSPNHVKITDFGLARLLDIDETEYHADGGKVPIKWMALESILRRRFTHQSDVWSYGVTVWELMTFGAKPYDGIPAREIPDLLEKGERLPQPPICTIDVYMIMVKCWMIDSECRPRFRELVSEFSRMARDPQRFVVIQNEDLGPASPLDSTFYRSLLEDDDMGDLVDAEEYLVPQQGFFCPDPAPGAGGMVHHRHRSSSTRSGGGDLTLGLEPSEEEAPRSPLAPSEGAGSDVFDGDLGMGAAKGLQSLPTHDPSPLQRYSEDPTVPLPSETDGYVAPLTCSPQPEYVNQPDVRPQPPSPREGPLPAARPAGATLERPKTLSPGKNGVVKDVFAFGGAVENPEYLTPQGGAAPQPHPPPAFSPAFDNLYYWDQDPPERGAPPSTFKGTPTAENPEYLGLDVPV
Compound,viability [1] [%],Her2 level [2],viability [3],viability [4],viability [5],differential viability (reversal) ([6]; H69AR cells + 2 uM doxorubicin),"viability [6, 9] [%]","viability [6, 10] [%]",inhibition [7],inhibition [8]
CCOC(=O)c1[nH]nc(N)c1NC(=O)c1ccc(Cl)cc1Cl,79.5,120% (inactive),79.5% (inactive),89.9% (inactive),87.8% (inactive),3.99% (inactive),83.8,87.8,3.6% (inactive),8.89% (inactive)
CCOC(=O)c1[nH]c2ccccc2c1NC(=O)C(C)(C)C,102,96% (inactive),102% (inactive),80.6% (inactive),96.6% (inactive),2.35% (inactive),94.2,96.6,-5.33% (inactive),1.67% (inactive)
CCCOc1ccc(N2C(=O)C3ON(c4ccccc4)C(c4ccc(O)c(OC)c4)C3C2=O)cc1 (stereo not given),106,100% (inactive),106% (inactive),71.6% (inactive),93.8% (inactive),10.6% (inactive),83.3,93.8,-3.03% (inactive),3.55% (inactive)
Cc1cc(C(=O)CSc2nnc(-c3ccco3)o2)c(C)n1CC1COc2ccccc2O1 (stereo not given),91.5,94% (inactive),91.5% (inactive),74.3% (inactive),89% (inactive),-9.8% (inactive),98.8,89,-2.67% (inactive),-9.52% (inactive)
Cc1cc(NCCN(C)C)n2nc(-c3cccs3)cc2n1,90,107% (inactive),90% (inactive),102% (inactive),92.6% (inactive),10.5% (inactive),82.1,92.6,-4.8% (inactive),-2.62% (inactive)
O=C(CCS(=O)(=O)c1cc(Br)cc2c1N(C(=O)C1CC1)CC2)NCC1CCCO1 (stereo not given),122,110% (inactive),122% (inactive),95.5% (inactive),81.8% (inactive),-3.57% (inactive),85.4,81.8,0.51% (inactive),11.8% (inactive)
CC(C)[C@H](NC(=O)OC(C)(C)C)c1nnc(SCC(=O)Nc2ccc(Br)cc2)o1,96.5,108% (inactive),96.5% (inactive),87.5% (inactive),93.9% (inactive),5.79% (inactive),88.1,93.9,-1.17% (inactive),-14% (inactive)
